# M1 antag: M1 muscarinic receptor (rat) antagonism. P08482. CHO-M1 cells, Fluo-4 calcium, ACh EC80 antagonist mode; hits give low values. B-score at 10 µM. 3.4% of 64,000 active;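 active means calcium fluorescence response, raw or row-and-column corrected B-score, differing from the plate sample mean either way at a set confidence level, mostly lower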
# Target sequence (P08482 whole entry, looked up): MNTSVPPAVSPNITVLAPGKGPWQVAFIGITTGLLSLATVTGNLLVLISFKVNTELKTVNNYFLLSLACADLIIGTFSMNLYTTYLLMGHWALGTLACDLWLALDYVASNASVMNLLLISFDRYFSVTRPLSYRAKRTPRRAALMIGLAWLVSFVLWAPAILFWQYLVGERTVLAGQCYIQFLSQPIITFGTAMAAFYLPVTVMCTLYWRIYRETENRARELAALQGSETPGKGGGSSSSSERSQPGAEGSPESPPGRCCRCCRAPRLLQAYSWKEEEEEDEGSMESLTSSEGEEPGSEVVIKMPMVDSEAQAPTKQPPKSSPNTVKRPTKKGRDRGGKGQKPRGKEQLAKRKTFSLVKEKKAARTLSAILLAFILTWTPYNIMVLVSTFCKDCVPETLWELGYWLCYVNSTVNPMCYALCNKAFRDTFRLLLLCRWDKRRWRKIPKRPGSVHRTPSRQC
# D1 mod: D1 dopamine receptor (human) allosteric modulation. HEK293 D1, CRE-luciferase, dopamine EC30 potentiation; actives deviate in either direction. B-score at 10 µM. 5.9% of 58,000 active. P21728;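 active means luminescence count or its row- and column-corrected plate score outside the 99.7% band of the plate's sample wells, on either side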
# M1 ag: M1 muscarinic receptor agonism; 3% of 64,000 active; B-score at 10 µM; CHO-M1 cells, Fluo-4 calcium fluorescence, agonist mode; hits give high values; AID 626;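 active means fluorescence rise, raw or as B-score row- and column-corrected plate score, outside the 99.7% band of its plate's samples, either direction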
# Htt clearance: compounds clearing mutant huntingtin protein | AID 853 | inhibition, % at 1.5 µM | 0.42% of 47,000 active | HeLa Exon1htt(103Q)mCFP, aggregate imaging; zero = plate's median compound well;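 active means inhibition of aggregate fluorescence above about 70%, also judged a hit by eye on the cell image, limit read from the data, passing the limit was not always enough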;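 further: cells exposed to compound for three days before fixation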
# RORA act: activators of human nuclear receptor RORA; 1.5% of 65,000 active; activation, % at 10 µM; P35398; CHO-K1 Gal4-RORA LBD luciferase reporter, luminescence; percent increase over mock-subtracted basal signal;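 active means activation above the mean of all tested compounds plus 3 SD, cut at about 49% in these data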;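 further: 0% = DMSO-treated RORA cells and 100% = added signal equal to DMSO minus mock-transfected cells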
# SF1 activator: SF-1 (human) activation | Q13285 | CHO-K1 Gal4-SF-1 LBD luciferase reporter; % increase over DMSO SF-1-specific signal | activation, % at 10 µM | 1.9% of 65,000 active;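 active means activation above the mean activation of all tested compounds plus 3 SD, cut at about 50% in these data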
#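 Test system: CHO-K1 cells co-transfected with Gal4 DBD–human SF-1 LBD, 5xGal4 luciferase reporter. Quantity: 4,000 cells per well. Compound: 10 µM only. Incubation: compound added 1 h post-seeding, 20 h exposure at 37 °C, 5% CO2. Detection: SteadyLite luciferase luminescence. Replication: one test per compound.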
# D1 mod confirm: D1 receptor (human) allosteric modulation, confirmed; shares compounds with D1 mod; luminescence at 10 µM; AID 642; 88% of 2,200 active; HEK293 D1 CRE-luciferase, dopamine EC30 potentiation; hits give high values;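 active means luminescence in either of two replicates above the same-plate mean plus 3 SD of the low-dose dopamine control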
# D1 ag no DA: activates D1 CRE-luciferase signal without dopamine present; shares compounds with D1 mod; HEK293 D1 CRE-luciferase, luminescence, no dopamine; hits give high values; luminescence at 10 µM; 0.8% of 1,900 active; in the data active means luminescence above about 3900
# Isoprot counter: isoproterenol response counter-screen activity for D1 modulators; shares compounds with D1 mod; HEK293 D1 CRE-luciferase, isoproterenol EC30 counter-screen; calls only at 10 µM; 63% of 2,200 active;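 active means luminescence in either replicate above plate mean of wells with a partly effective reference agonist dose plus 3 SD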;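 further: isoproterenol raises cAMP through native beta-adrenoceptor Gs so signal bypasses D1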
# Numbers without * were called inactive; i = inactive; ? = inconclusive; / = no result shown; + = active, no number. In the library only some 11% were active in any assay of this set; here they are far more common.
SMILES,M1 antag,D1 mod,M1 ag,Htt clearance,RORA act,SF1 activator,D1 mod confirm,D1 ag no DA,Isoprot counter
N#CC1=C(N)N(c2ccccc2)C2=C(C(=O)CCC2)C1c1cccs1 (stereo unspecified),-0.16,3.2*,-0.59,/,2,-16,7976*,1556,i
COc1cc(C(=O)Nc2ccc(-c3nc4cc(C)ccc4o3)c(O)c2)cc(OC)c1OC,-0.0059,3.1*,1,11,-22,13,5096,/,i
CCCOC(=O)C1=C(C)OC23OC(N)=C(C#N)C12C(=O)c1ccccc13 (stereo unspecified),/,/,/,-30,/,/,/,/,/
COc1cccc(CNCc2ccc(SC)cc2)c1OC,/,/,/,-12,/,/,/,/,/
O=C(NC1CCCCC1)c1ccc(Cn2cc(Cl)cn2)cc1,/,/,/,28,/,/,/,/,/
COc1cc(C2C(C#N)=C(N)Oc3n[nH]c(-c4ccncc4)c32)cc(OC)c1OC (stereo unspecified),2,0.76,-1.3,-17,-17,4,/,/,/
COc1cccc(-c2cc(C(F)(F)F)n3nc(N)nc3n2)c1,0.31,7.3*,1,-26,2,-13,15000*,1596,+
CSc1nnc2c3ccccc3n(Cc3ccccc3)c2n1,-0.29,10*,0.76,40,-2,10,15672*,1436,+
CN(C)S(=O)(=O)c1ccc(C(=O)Nc2ccnn2C2CCCCC2)cc1,0.2,-0.74,0.23,/,-2,5,/,/,/
N#CC1=C(N)OC2=C(C(=O)CCC2)C1CCc1ccccc1 (stereo unspecified),-0.39,6.4*,-0.049,/,-19,-8,7756*,/,i
Cc1nnc(Nc2ccccn2)c2ccccc12,-0.29,-0.89,0.23,/,19,1,/,/,/
COc1ccc(CCNC(=O)c2cccnc2)cc1OC,/,3.4*,/,21,7,1,6704,1660,i
CCOc1ccc(C(=O)Nc2nnc(C)s2)cc1OCC,0.091,5.9*,-0.23,-19,-13,-9,13964*,/,+
COc1cc2c(cc1OC)CN(Cc1cccs1)CC2,/,-4.6,/,/,11,-6,/,/,/
CCc1nc(NC(C)C)c2oc3ccccc3c2n1,-0.7,22*,-1.5,/,-7,-6,7576*,/,+
CCCN1C2CCCC1CC(NC(=O)NC1CCCCC1)C2 (stereo unspecified),-0.41,-0.24,-0.13,-4,-19,11,/,/,/
Cc1ccc(-c2nc3cnccn3c2Nc2ccc3c(c2)OCO3)o1,-0.024,1,-0.51,/,17,23,/,/,/
CC1(C)Cc2c(C#N)c(SCCC#N)nc(N3CCOCC3)c2CS1,1.6,5.5*,0.14,/,0,-5,12904*,1588,+
CC(=O)N1CCC(=O)N(C(C)C)c2ccccc21,-0.3,-0.47,-0.13,/,4,5,/,/,/
CCNc1nc(SCc2ccccc2)nc(N2CCOCC2)n1,-0.55,23*,0.7,22,-8,1,17404*,/,+
CC(=O)c1cc(C#N)c(SCC(=O)OC(C)(C)C)nc1C,0.0098,3.4*,-0.72,-31,21,24,10808*,1660,i
Cc1noc(C)c1CSc1nnc2scc(-c3ccccc3)n12,0.64,11*,-0.21,-40,-5,0,13660*,1688,+
Cc1noc2nc(-c3cccs3)cc(-c3nnc4n3CCCCC4)c12,-0.44,-0.74,-0.51,/,6,2,/,/,/
C=C(C)c1cccc(C(C)(C)NC(=O)Nn2cnnc2)c1,1.3,6*,0.58,/,5,13,6208,1644,i
Nc1nnc(SCc2ccc(Cl)cc2)s1,/,/,/,22,/,/,/,/,/
SMILES,M1 antag,D1 mod,M1 ag,Htt clearance,RORA act,SF1 activator,D1 mod confirm,D1 ag no DA,Isoprot counter
CNS(=O)(=O)c1cccc(C(=O)OCc2cc(Cl)cc3c2OCOC3)c1,0.0089,1.8,-0.22,52,-33,-12,/,/,/
O=C(CSc1nnc2scc(-c3ccc(Cl)cc3)n12)NCc1ccc2c(c1)OCO2,-0.023,6.3*,0.42,34,10,-3,13884*,1740,+
COCCN(Cc1cc2ccc(C)cc2n2nnnc12)Cc1nnnn1C(C)(C)C,/,/,/,-8,/,/,/,/,/
CCCCc1nc2n[nH]c(N)c2c2c1CCCC2,0.79,21*,-0.64,?,-28,1,20280*,1464,+
CC(=O)NCCn1c(SCc2ccccc2F)nc2ccccc2c1=O,-0.1,9.1*,0.061,0,-14,-13,8204*,1528,+
Cc1ccc(-n2nc(C(=O)O)c3ccccc3c2=O)cc1C,/,/,/,-2,/,/,/,/,/
O=C(CCN1CCCCCC1)c1ccccc1,/,/,/,39,/,/,/,/,/
CCc1ccc2nc(SCC(=O)N(CC)CC)c(C#N)cc2c1,1.1,3.1*,-0.84,-8,-21,14,8128*,1728,+
CCOC(=O)c1sc(-c2ccccc2)cc1N,-0.61,6.1*,0.15,22,49*,52*,12680*,1780,i
CN(C)C(=O)c1c2c(nc3ccccc13)-c1ccccc1CC2,/,/,/,-59,/,/,/,/,/
COc1ccc(CCNC(=O)c2cnc3scc(C)n3c2=O)cc1OC,-0.77,40*,-1.7,21,14,12,17580*,1900,+
Cc1cc(C(=O)Nc2ccc(C(=O)O)cc2)c(-c2ccccc2)o1,0.68,2.5*,0.16,-5,-1,10,7724*,1596,+
COc1cccc(C(=O)N2CCN(S(=O)(=O)Cc3ccccc3)CC2)c1OC,-0.3,/,-0.15,-61,-32,2,/,/,/
c1cncc(-c2nnc3sc(C4CCCCC4)nn23)c1,0.82,/,0.73,-6,-14,-10,/,/,/
COc1cccc2cc(C(=O)Nc3cccnc3N3CCOCC3)c(=O)oc12,-0.04,-0.0013,1.3,57,-2,-4,/,/,/
CCCN1CCN(CCCNC(=O)Cn2nc(-c3ccccc3)ccc2=O)CC1,1.3,1.6,-0.28,-3,-20,19,/,/,/

# Bioassay records (PubChem BioAssay)
